“Also recorded” adds a separate entry of the source.
Legend:
GluRδ2^Wt [1] = target: T1, GluRδ2^Wt (Rattus norvegicus, UniProt Q63226); experiment: Two-electrode voltage-clamp recordings in Xenopus oocytes expressing GluRδ2^Wt; type: cell-based
T1 sequence (Q63226 24-1007): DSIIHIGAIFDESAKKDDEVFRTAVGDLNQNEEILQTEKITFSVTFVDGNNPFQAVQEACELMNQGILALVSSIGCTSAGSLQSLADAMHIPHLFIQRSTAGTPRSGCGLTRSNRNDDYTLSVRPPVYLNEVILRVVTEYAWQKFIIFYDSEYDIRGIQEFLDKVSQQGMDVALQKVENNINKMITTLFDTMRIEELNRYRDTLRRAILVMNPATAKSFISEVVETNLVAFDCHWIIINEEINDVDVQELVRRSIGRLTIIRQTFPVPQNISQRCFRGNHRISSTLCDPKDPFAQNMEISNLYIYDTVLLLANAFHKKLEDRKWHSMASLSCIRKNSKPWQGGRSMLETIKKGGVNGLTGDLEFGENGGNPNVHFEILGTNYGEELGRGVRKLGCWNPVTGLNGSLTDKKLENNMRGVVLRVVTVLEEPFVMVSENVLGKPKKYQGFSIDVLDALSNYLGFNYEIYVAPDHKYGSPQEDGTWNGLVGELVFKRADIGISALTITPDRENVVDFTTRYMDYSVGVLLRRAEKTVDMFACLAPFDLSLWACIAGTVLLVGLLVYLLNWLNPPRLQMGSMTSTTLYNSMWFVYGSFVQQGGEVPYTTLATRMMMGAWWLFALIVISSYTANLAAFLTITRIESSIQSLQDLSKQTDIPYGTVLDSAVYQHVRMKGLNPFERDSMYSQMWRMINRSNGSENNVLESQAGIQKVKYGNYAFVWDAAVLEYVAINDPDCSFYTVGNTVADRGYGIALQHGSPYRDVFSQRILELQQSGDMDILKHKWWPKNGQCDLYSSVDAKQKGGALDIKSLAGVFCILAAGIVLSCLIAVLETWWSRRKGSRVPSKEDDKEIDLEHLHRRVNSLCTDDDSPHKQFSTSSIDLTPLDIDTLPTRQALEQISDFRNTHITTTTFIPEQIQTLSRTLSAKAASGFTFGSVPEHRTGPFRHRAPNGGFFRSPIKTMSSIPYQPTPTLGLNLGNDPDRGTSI
Outline: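 Oocytes injected with wild-type receptor cRNA the day after excision and collagenase treatment. Two-electrode voltage clamp at −40 mV and 23°C, 24–72 h post-injection. Bath: 90 mM NaCl, 3 mM KCl, 0.5 mM BaCl2, 10 mM HEPES, pH 7.6. Ba2+ was replaced by 0.5 mM Mg2+, Zn2+, Mn2+, Sr2+ or Ca2+, or Ca2+ was raised stepwise. Choline or NMDG chloride kept osmolarity and Cl− constant. Baseline was current without Ca2+.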

GluRδ2^Wt [2] = target: T1, GluRδ2^Wt; settings: ref Naur et al., 2007; cited from earlier work

| SMILES | effect of divalent cation on currents at GluRδ2^Wt (GluRδ2^Wt [1]; 0.5 mM Ba^2+ exchanged with 0.5 mM of the divalent cation) | effect of extracellular Ca^2+ on baseline currents at GluRδ2^Wt (GluRδ2^Wt [1]; increasing concentrations of Ca^2+) | activation of currents at recombinant GluRδ2^Wt by D-serine (GluRδ2^Wt [2]) |
| --- | --- | --- | --- |
| [Ca+2] [Ca^2+, calcium] | no changes were observed | insensitive; also recorded: did not induce current | – |
| N[C@H](CO)C(=O)O [D-serine] | – | – | fails to activate currents |
